In PMC3579768 (Biochemistry, 2012):
Bridge positions count the residues as written; N and C are the ends. Ends that are not written are not given here.

How the values were obtained:
[1] = Sedimentation velocity analytical ultracentrifugation; type: physicochemical; conditions: for sedimentation coefficient (s20,w), DCDT+ analysis: 20 °C
Outline: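 An-50 Ti rotor, double-sector charcoal-epon cells, interference or absorbance optics. 400 μL peptide sample against buffer reference, prepared just before the run, pH set with 1 N HCl. Buffers: 10 mM sodium phosphate (pH 7, 6, 4, 2; NaCl 50, 150, 500 mM) and 20 mM Tris-HCl or HEPES pH 7, ± 50 mM MgCl2/CaCl2. Fitting used c(s) Lamm and g(s*) from 22–26 scans, with modelled monomer/dimer/tetramer S-values.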

[2] = Sedimentation equilibrium analytical ultracentrifugation; type: physicochemical
Outline: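 Absorbance optics at 280 nm, 20 °C, An-50 Ti rotor. Samples were 400 μL of the oxidized peptide in 10 mM sodium phosphate, pH set with 1 N HCl: pH 8 (183, 230, 283 μM), pH 7 (165–288 μM), pH 6 (210, 330 μM), pH 4 (236, 288 μM), pH 2 (189, 238, 293 μM). Buffer viscosity, density and partial specific volume were computed for 20 °C.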

NMR relaxation = type: physicochemical; conditions: 90:10 H2O/D2O
HD5ox = conditions: SPR, pH 7.4, 150 mM NaCl; cited from earlier work
AUC = molecular target: the molecule itself; experiment: AUC

Row | Molecule | effect of Mg(II) and Ca(II) on the sedimentation coefficient ([1]; 50 mM MgCl2 or CaCl2 in 20 mM Tris-HCl or HEPES buffer, pH 7.0) | minimum frictional ratio (f/f0) ([1]; Equation 2, ssphere/s20,w, all buffers) | oligomeric form from comparison of experimental and calculated S-values ([1]; aqueous buffer at neutral pH, concentrations ≥30 μM) | sedimentation coefficient (s20,w), DCDT+ analysis ([1]; pH 2.0, 10 mM sodium phosphate buffer, 194 μM) [S] | sedimentation coefficient (s20,w), DCDT+ analysis ([1]; pH 4.0, 10 mM sodium phosphate buffer, 131 μM) [S] | sedimentation coefficient (s20,w), DCDT+ analysis ([1]; pH 6.0, 10 mM sodium phosphate buffer, 161 μM) [S] | sedimentation coefficient (s20,w), DCDT+ analysis ([1]; pH 7.0, 10 mM sodium phosphate buffer) [S] | effect of NaCl on the sedimentation coefficient ([1]; up to 500 mM NaCl, pH 7, 10 mM sodium phosphate buffer) | best-fit molecular weight by sedimentation equilibrium ([2]; pH 2.0, 10 mM sodium phosphate buffer, 189-293 μM, 20 °C) | oligomeric molecular weight to which the sedimentation equilibrium fit converged ([2]; pH 4.0, 6.0 and 8.0, 10 mM sodium phosphate buffer) | molecular weight estimated from TRACT Tc (NMR relaxation; 340 μM 13C,15N-HD5ox, pH 4) | rotational correlation time Tc, [15N,1H]-TRACT method (NMR relaxation; 340 μM 13C,15N-HD5ox, pH 4 (TFA)) | oligomerization state under the NMR sample conditions (NMR relaxation; 340 μM, pH 4, unbuffered) | HD5ox concentration above which evidence for higher-order oligomers was reported (HD5ox) [µM] | Kd (AUC) [µM] | stoichiometry N (AUC)
1 | Human defensin 5 (ATCYCRTGRCATRESLSGVCEISGRLYRLCCR; disulfide 10-30, 5-20, 3-31; also: 15N or 13C,15N labelled in NMR samples) [HD5ox] | negligible impact | ~ 1.2 | tetrameric | 1.0 | 1.2 | 1.6 | 1.8 | no effect | 7,079 Da | tetrameric | ca. 6.8 kDa | ca. 4.1 ns | dimer | > 8 | – | –
2 | ATCYCRTGRCATRESLSGVCEISGRLYRLCCR (peptide, UniProt Q01523 63-94, looked up, disulfide 10-30, 5-20, 3-31; also: 15N or 13C,15N labelled in NMR samples) [Human defensin 5, oxidized form (HD5ox)] | – | – | – | – | – | – | – | – | – | – | – | – | – | – | < 30 | 4
